According to ChEMBL document CHEMBL1629427, “Synthesis and structure-activity relationship of 3-O-acylated (-)-epigallocatechins as 5α-reductase inhibitors” (Eur J Med Chem, 2010):
Active and inactive are the calls of the source. The calls are words filed in the database; no cut-off is given here.

test system: PC-3; test: Anticancer activity against human PC3 cells xenografted in sc dosed SCID mouse assessed as inhibition of tumor growth at 80 mg/kg, ip qd for 14 days; assay type: functional; settings: PC-3, sc, 336 h
Outline: (§1)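 PC-3 xenografts in SCID mice; calipers tracked tumor volume once palpable, and dosing began at an average volume of ~50–100 mm³. Groups of 5 mice received one intraperitoneal dose daily for 14 days, formulated in 15% PEG 400, 5% EtOH and 80% H₂O, alongside a vehicle-only group. Tumor size and body weight were recorded every two days for 28 days; tumor size given as mean ± S.E.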

In the case of `O=C(O[C@@H]1Cc2c(O)cc(O)cc2O[C@@H]1c1cc(O)c(O)c(O)c1)c1cc(O)c(O)c(O)c1` [EPIGALOCATECHIN GALLATE], the inhibition in vivo at 80 mg/kg is reported as 32%.

species on record: Rattus norvegicus; test: Inhibition of rat liver microsomal Steroid 5-alpha-reductase at 5 uM after 30 mins by scintillation counting; settings: not given
Outline: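 Rat liver microsomal 5α-reductase (types 1 and 2) was incubated with 35 nM [³H]testosterone, 1.0 mM NADPH, 1 mM DTT and 40 mM potassium phosphate pH 6.5. Steroids were separated by TLC and the spots extracted with ethyl acetate for scintillation counting. Percent inhibition was taken at a single fixed test concentration.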

Going from `CC(=O)Oc1cc(OC(C)=O)c2c(c1)O[C@H](c1cc(OC(C)=O)c(OC(C)=O)c(OC(C)=O)c1)[C@H](OC(=O)c1cc(OC(C)=O)c(OC(C)=O)c(OC(C)=O)c1)C2` to `COc1cc(OC)c2c(c1)O[C@H](c1cc(OC)c(OC)c(OC)c1)[C@H](OC(=O)c1cc(OC)c(OC)c(OC)c1)C2`, the inhibition rises from 0.5% to 8.4%.

First: CC(C)=CC(=O)O[C@@H]1Cc2c(O)cc(O)cc2O[C@@H]1c1cc(O)c(O)c(O)c1
Second: CC(=O)O[C@@H]1Cc2c(O)cc(O)cc2O[C@@H]1c1cc(O)c(O)c(O)c1
The inhibition of the first is higher: 36% for the first, 3% for the second.

First: Cc1ccc(NC(=O)O[C@@H]2Cc3c(O)cc(O)cc3O[C@@H]2c2cc(O)c(O)c(O)c2)cc1
Second: O=C(Nc1ccc(Cl)cc1)O[C@@H]1Cc2c(O)cc(O)cc2O[C@@H]1c1cc(O)c(O)c(O)c1
The inhibition of the first is lower: 0.8% for the first, 19.1% for the second.

Going from `CCCCCCCCCCCCCCCCCCCCCC(=O)O[C@@H]1Cc2c(O)cc(O)cc2O[C@@H]1c1cc(O)c(O)c(O)c1` to `CCCCCCCCCCCCCCCCCCCC(=O)O[C@@H]1Cc2c(O)cc(O)cc2O[C@@H]1c1cc(O)c(O)c(O)c1`, the inhibition rises from 28.3% to 47.9%.

Compared with `CCCCCCCC(=O)O[C@@H]1Cc2c(O)cc(O)cc2O[C@@H]1c1cc(O)c(O)c(O)c1`, `CCCCCC(=O)O[C@@H]1Cc2c(O)cc(O)cc2O[C@@H]1c1cc(O)c(O)c(O)c1` is lower in inhibition: 49.3% for the first, 46% for the second.

Going from `C#CCCCC(=O)O[C@@H]1Cc2c(O)cc(O)cc2O[C@@H]1c1cc(O)c(O)c(O)c1` to `CCCC(=O)O[C@@H]1Cc2c(O)cc(O)cc2O[C@@H]1c1cc(O)c(O)c(O)c1`, the inhibition falls from 48.8% to 35%.

First: O=C(Nc1ccc2ccccc2c1)O[C@@H]1Cc2c(O)cc(O)cc2O[C@@H]1c1cc(O)c(O)c(O)c1
Second: C/C=C(\C)C(=O)O[C@@H]1Cc2c(O)cc(O)cc2O[C@@H]1c1cc(O)c(O)c(O)c1
The inhibition of the first is lower: 28.7% for the first, 29.1% for the second.

test system: PC-3; test: Anticancer activity against human PC3 cells xenografted in sc dosed SCID mouse assessed as inhibition of tumor growth at 20 mg/kg, ip qd for 14 days; assay type: functional; settings: not given; outline: as §1

For `O=C(O[C@@H]1Cc2c(O)cc(O)cc2O[C@@H]1c1cc(O)c(O)c(O)c1)c1cc(O)c(O)c(O)c1` [EPIGALOCATECHIN GALLATE], the inhibition was “inactive”.

same assay, conditions: PC-3, sc, 336 h, route subcutaneous

For `CCCCCC/C=C\CCCCCCCC(=O)O[C@@H]1Cc2c(O)cc(O)cc2O[C@@H]1c1cc(O)c(O)c(O)c1`, the inhibition in vivo at 20 mg/kg was 38%.

target: not listed separately; test: Inhibition of rat liver microsomal Steroid 5-alpha-reductase after 30 mins by scintillation counting; settings: not given
Outline: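 Rat liver microsomes containing both type 1 and type 2 5α-reductase. [³H]T and [³H]DHT spots were separated by TLC, cut out and extracted with ethyl acetate, then counted by liquid scintillation.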

`Cc1ccc(C(=O)O[C@@H]2Cc3c(O)cc(O)cc3O[C@@H]2c2cc(O)c(O)c(O)c2)cc1` and `O=C(O[C@@H]1Cc2c(O)cc(O)cc2O[C@@H]1c1cc(O)c(O)c(O)c1)c1ccc(Cl)cc1` are within 1.5-fold of each other in IC50: 1320 nM for the first, 1600 nM for the second.

`CC(C)=CCC/C(C)=C/C(=O)O[C@@H]1Cc2c(O)cc(O)cc2O[C@@H]1c1cc(O)c(O)c(O)c1` and `CCCCCCC/C=C/C(=O)O[C@@H]1Cc2c(O)cc(O)cc2O[C@@H]1c1cc(O)c(O)c(O)c1` are within 1.5-fold of each other in IC50: 2240 nM for the first, 2470 nM for the second.

Compared with `CCCCCCCCCC(=O)O[C@@H]1Cc2c(O)cc(O)cc2O[C@@H]1c1cc(O)c(O)c(O)c1`, `CCCCCCCCCCCC(=O)O[C@@H]1Cc2c(O)cc(O)cc2O[C@@H]1c1cc(O)c(O)c(O)c1` is 3.8-fold lower in IC50: 2940 nM for the first, 770 nM for the second. The second is the more potent here.

Compared with `CC(C)(C)C1CCC(C(=O)O[C@@H]2Cc3c(O)cc(O)cc3O[C@@H]2c2cc(O)c(O)c(O)c2)CC1` (some centres not stated), `O=C(O[C@@H]1Cc2c(O)cc(O)cc2O[C@@H]1c1cc(O)c(O)c(O)c1)c1cc(O)c(O)c(O)c1` [EPIGALOCATECHIN GALLATE] is 5.3-fold higher in IC50: 1190 nM for the first, 6290 nM for the second.

Going from `CCCCCCCC/C=C\CCCCCCCC(=O)O[C@@H]1Cc2c(O)cc(O)cc2O[C@@H]1c1cc(O)c(O)c(O)c1` to `CCCCCC/C=C\CCCCCCCC(=O)O[C@@H]1Cc2c(O)cc(O)cc2O[C@@H]1c1cc(O)c(O)c(O)c1`, the IC50 falls from 740 nM to 480 nM (1.5-fold). The second is the more potent here.

`CCCCCCCCCCCCCCCCCC(=O)O[C@@H]1Cc2c(O)cc(O)cc2O[C@@H]1c1cc(O)c(O)c(O)c1` and `CCCCCCCCCCCCCCCC(=O)O[C@@H]1Cc2c(O)cc(O)cc2O[C@@H]1c1cc(O)c(O)c(O)c1` are within 1.5-fold of each other in IC50: 730 nM for the first, 530 nM for the second.

`CCCCCCCCCCCCCC(=O)O[C@@H]1Cc2c(O)cc(O)cc2O[C@@H]1c1cc(O)c(O)c(O)c1` and `CC/C=C\C/C=C\C/C=C\CCCCCCCC(=O)O[C@@H]1Cc2c(O)cc(O)cc2O[C@@H]1c1cc(O)c(O)c(O)c1` are within 1.5-fold of each other in IC50: 600 nM for the first, 780 nM for the second.

Work on `CC1=C(/C=C/C(C)=C/C=C/C(C)=C/C(=O)O[C@@H]2Cc3c(O)cc(O)cc3O[C@@H]2c2cc(O)c(O)c(O)c2)C(C)(C)CCC1` yielded an IC50 of 760 nM.
